# Shown are actives, neighbours in structure and some others; about 2.2% of the full set was active somewhere.
# GLD-1 RNA inh = GLD-1/TGE RNA complex disruptors, primary screen, biochemical, fluorescence polarization | Female germline-specific tumor suppressor gld-1 (Caenorhabditis elegans), Q17339 | purified GLD-1 + fluorescein TGE RNA | inhibition, % at 5.96 µM | 0.44% of 320,000 active;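 active = percent inhibition above a per-plate cutoff, the plate mean of test compounds plus 3 SD, cut at about 30% in these data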;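 also: 0% = DMSO wells with GLD-1 and probe and 100% = wells lacking GLD-1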
# MEX-5 binding = MEX-5 zinc finger RNA-binding disruptors – biochemical, C. elegans, fluorescence polarization, MLPCN library, primary screen | Zinc finger protein mex-5 (Caenorhabditis elegans), Q9XUB2 | MEX-5/FITC-TCR2 RNA binding; hits give low values | activity score (negative = inhibition of binding), % at 10 µM | 0.38% of 300,000 active;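 active = inhibition past about -25% in most replicates, and total fluorescence under double the plate's negative control median, limit read from the data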;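 also: 0% = DMSO and -100% = 5 µM competing unlabeled TCR2 RNA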
# EBV gp42 block = Epstein-Barr virus gp42 inhibitors, primary screen, biochemical, uHTS, fluorescence polarization; Glycoprotein 42 (Epstein-Barr virus (strain AG876)), Q1HVG2; Fluorescence polarization binding assay, mP read-out; inhibition, % (tested at 21.74 µM); 0.42% of 220,000 active; AID 1085, 2008; in the data active = inhibition above about 50%
# Target sequence (Q1HVG2 whole entry, looked up): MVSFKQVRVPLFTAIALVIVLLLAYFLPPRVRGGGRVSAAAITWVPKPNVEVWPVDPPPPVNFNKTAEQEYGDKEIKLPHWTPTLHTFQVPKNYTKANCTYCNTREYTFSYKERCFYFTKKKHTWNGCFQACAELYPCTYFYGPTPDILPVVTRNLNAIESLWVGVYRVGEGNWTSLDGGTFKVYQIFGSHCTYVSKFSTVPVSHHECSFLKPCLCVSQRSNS
# VIM-2 inhibitor = VIM-2 metallo-beta-lactamase inhibitors, primary screen, biochemical, epi-absorbance readout, Pseudomonas aeruginosa enzyme. purified VIM-2, nitrocefin hydrolysis, epi-absorbance fluorescence. inhibition, % at 5.6 µM. 0.89% of 290,000 active. AID 1527, 2009;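 active = inhibition above the mean of all tested compounds plus 3 SD, cutoff set per screening run, cut at about 7.5% in these data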;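 also: red hydrolysis product quenches plate fluorescence so inhibitors raise well fluorescence; 0% = enzyme with DMSO and 100% = DMSO without enzyme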
# Bcl-xL primary = inhibitors of human Bcl-xL, primary screen, biochemical, fluorescence polarization, HTS; Bcl-2-like protein 1 (Homo sapiens), Q07817; GST-Bcl-xL / FITC-Bim BH3 peptide fluorescence polarization; inhibition, % at 10.9 µM; 0.7% of 320,000 active;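 active = inhibition above the mean of all tested compounds plus 3 SD, cutoff set per campaign, cut at about 30% in these data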;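 also: 0% = DMSO wells and 100% = unlabeled Bim-BH3 peptide competitor; inhibitors lower millipolarization by displacing the labeled peptide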
# Target sequence (Q07817 whole entry, looked up): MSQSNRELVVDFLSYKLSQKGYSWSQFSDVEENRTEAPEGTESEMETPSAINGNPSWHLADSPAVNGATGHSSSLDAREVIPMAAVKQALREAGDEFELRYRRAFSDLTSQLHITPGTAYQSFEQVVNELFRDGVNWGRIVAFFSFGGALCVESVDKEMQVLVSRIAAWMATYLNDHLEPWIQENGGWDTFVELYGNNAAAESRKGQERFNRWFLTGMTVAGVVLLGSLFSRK
# IMP-1 inh = IMP-1 metallo-beta-lactamase inhibitors, primary screen, biochemical, epi-absorbance readout, Pseudomonas aeruginosa enzyme; AID 1556, 2009; metallo-beta-lactamase IMP-1 (Pseudomonas aeruginosa); 0.45% of 290,000 active; purified IMP-1, nitrocefin hydrolysis, epi-absorbance fluorescence; inhibition, % at 5.6 µM;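 active = inhibition above the mean plus 3 SD of all compounds in the same screening run, cut at about 4.5% in these data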;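 also: 0% = IMP-1 with DMSO and 100% = DMSO wells lacking enzyme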
#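 Test system: recombinant IMP-1 enzyme, purified / Medium: HEPES buffer pH 7.1 with ZnSO4 and Brij 35 / Doses: single dose, 5.6 µM / Times: 25 °C, 15 min preincubation, 25 min reaction / Detection: Epi-absorbance via hydrolysed-nitrocefin quenching of white-plate fluorescence, 480/530 nm, EDTA stop / Evaluation: percent inhibition from optical density relative to buffer-blank wells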
# GLD-1 TGE cf = GLD-1/TGE RNA binding inhibitors, retest, confirmation, biochemical, fluorescence polarization, triplicate. inhibition, % at 5.96 µM. GLD-1/FL-TGE RNA fluorescence polarization. shares compounds with GLD-1 RNA inh. 10% of 550 active. AID 2459, 2010;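 active = average inhibition across triplicates above the hit cutoff set in the primary screen, cut at about 32% in these data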;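 also: 0% = GLD-1 with RNA probe and DMSO and 100% = wells lacking GLD-1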
# Active calls of the source: *; nt = no result shown; + = active, no number.
SMILES,GLD-1 RNA inh,MEX-5 binding,EBV gp42 block,VIM-2 inhibitor,Bcl-xL primary,IMP-1 inh,GLD-1 TGE cf
CC(C)c1ccc(N2C(=O)/C(=C/N(C)C)SC2=S)cc1,74*,-19,-2,-1,+,-1,-6
CCCCN(C(=O)c1cc(=O)[nH]c2ccccc12)c1c(N)n(CCCC)c(=O)[nH]c1=O,8,-7,nt,0,-6,-1,nt
COc1ccc2nc(N3CCCCC3)c(C#N)cc2c1,46*,-21,58*,2,32*,0,65*
Nc1nc(SCC(=O)Nc2ccc([N+](=O)[O-])cc2)[nH]c(=O)c1NC(=O)c1ccc(Br)o1,1,-1,nt,1,7,0,nt
CC(=O)Oc1ccc2c(c1)C(=O)c1ccccc1CO2,0,-1,4,0,6,-2,nt
Cc1ccc(N2CCN(c3ccc(NCc4nc5ccccc5n4C)cc3)CC2)cc1,63*,4,7,-2,74*,-6,63*
CCOC(=O)C1=C(C)NC(C)=C(C(=O)OCC)C1C(=O)OCC(N)=O,57*,2,-6,-1,77*,-2,-7
COc1cc(C(=O)NC(=S)Nc2ccc([N+](=O)[O-])cc2)cc(OC)c1OC,32*,0,6,-1,7,4.6*,-3
CC(C)C(=O)c1cn(CC(=O)NCC2CCCO2)c2ccccc12 (stereo not drawn),5,0,4,-1,6,-1,nt
CCC1Oc2ccccc2N(CC(=O)NCC2CCCO2)C1=O (stereo not drawn),-8,0,nt,-2,2,-3,nt
CC(Sc1nc2ccccc2c(=O)n1CCc1ccc(S(N)(=O)=O)cc1)C(=O)NC(N)=O (stereo not drawn),1,1,nt,0,0,1,nt
COc1ccc(/C=N/N=C2/NC(=O)CC(C(=O)O)S2)cc1 (stereo not drawn),-8,1,0,-2,2,-4,nt
COc1ccc(NC(=O)C2=CN3CCS(=O)(=O)N=C3C=C2)c(OC)c1,1,nt,nt,nt,-3,nt,nt
Clc1ccc(/C=N/c2c(-c3ccco3)nc3ccccn23)cc1,45*,-6,23,0,39*,-4,44*
O=c1cc(C(O)C[N+](=O)[O-])occ1OCc1ccccc1 (stereo not drawn),-12,2,nt,nt,2,nt,nt
Cc1cc(CNC(=O)c2cccc(OC3CCN(S(=O)(=O)N(C)C)CC3)c2)on1,8,0,nt,-2,2,-5,nt
NS(=O)(=O)c1cc(C(=O)OCC(=O)Nc2ccc3c(c2)OCO3)ccc1Cl,3,nt,nt,nt,nt,nt,nt
COc1ccc(/C=C2\N=C(SC)NC2=O)cc1,9,-2,-9,-3,-5,-7,nt
O=C(Cc1cn(Cc2cccc(Cl)c2)c2ccccc12)N1CCCC1,54*,0,-1,-3,3,0,-5
COc1cccc(C2C=C(c3ccc(OC)cc3OC)Nc3nnnn32)c1 (stereo not drawn),39*,-7,18,2,54*,-5,18
O=C(O)c1ccc2c(c1)[C@@H]1C=CC[C@@H]1[C@H](c1ccccn1)N2,34*,-100*,nt,-2,56*,5.6*,10
CN1CCN(CP(=O)(N2CCOCC2)N2CCOCC2)CC1,43*,-1,-20,-3,1,-3,0
Cc1cccc(C)c1NC(=O)CS(=O)CC(=O)Nc1ccc(N2CCOCC2)cc1 (stereo not drawn),0,1,nt,0,3,-1,nt
N#CC1(C#N)COC23CCCCC2C1(C#N)C(=N)O3 (stereo not drawn),45*,-2,-5,-4,68*,-2,-4
COc1c(O)cc(O)c2c(=O)cc(-c3ccccc3)oc12,6,nt,nt,nt,nt,nt,nt

# Assay outcomes: PubChem BioAssay, several laboratories
